In PubChem BioAssay AID588836 (Broad Institute, 2011):
Calls of active or inactive are those of the source. No rule for the calls is given here.

biological target: Scavenger receptor class B member 1 (Mus musculus) (UniProt Q61009); test: inhibitors of SR-BI [3H]CE-HDL uptake, late-stage follow-up, orthogonal assay for SR-BI HDL uptake inhibitor project, wild-type cells, scintillation, powder samples (AID 588836); details: CHO mSR-BI cells, [3H]cholesteryl ester HDL uptake, at 1 µM, stronger effect = lower value
Summary of the method: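 Material: LDL-receptor-deficient CHO cells overexpressing mouse SR-BI. Medium: Ham's F12K medium with 0.5% fatty-acid-free BSA. Probe or stimulus: HDL labeled with [3H]cholesteryl ester. Dosing: compound with 0.5% DMSO. Times: 1 h pretreatment plus 2 h uptake at 37 °C. Technique: liquid scintillation counting of cell-associated [3H]cholesteryl ester.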

Scavenger receptor class B member 1 (Mus musculus), sequence (Q61009 whole entry, looked up): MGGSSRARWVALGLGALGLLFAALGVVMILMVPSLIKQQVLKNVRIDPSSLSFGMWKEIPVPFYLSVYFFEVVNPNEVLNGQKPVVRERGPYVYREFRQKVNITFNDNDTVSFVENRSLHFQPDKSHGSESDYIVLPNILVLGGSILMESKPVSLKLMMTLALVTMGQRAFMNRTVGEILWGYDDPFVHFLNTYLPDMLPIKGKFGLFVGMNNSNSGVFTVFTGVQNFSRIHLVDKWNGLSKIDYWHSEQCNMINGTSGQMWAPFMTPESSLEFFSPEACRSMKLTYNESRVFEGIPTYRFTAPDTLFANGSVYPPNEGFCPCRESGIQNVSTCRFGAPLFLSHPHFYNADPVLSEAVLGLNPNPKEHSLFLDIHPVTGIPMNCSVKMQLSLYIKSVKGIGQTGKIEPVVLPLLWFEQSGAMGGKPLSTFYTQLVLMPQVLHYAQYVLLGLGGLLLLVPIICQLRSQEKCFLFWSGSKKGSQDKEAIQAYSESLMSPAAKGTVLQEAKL

Structure (SMILES) | HDL cholesterol uptake
O=C(Nc1ccc(Cl)cc1C(=O)c1ccc(Cl)cc1)c1cc(Br)ccc1NS(=O)(=O)c1ccc(Cl)cc1 | 85.2% (inactive)
COc1ccc(-c2nnn(CC(=O)N(C3CCCCC3)C(C)C(=O)NC3CCCC3)n2)cc1OC (stereo not given) | 48.9%
CCOC(=O)N1CCC(NC(=O)c2ccc3c(c2)N(Cc2ccc(F)cc2)CCS3)CC1 | 45.9%
CCC(=O)N1CCc2cc(-c3csc(NC(=O)c4ccco4)n3)ccc21 | 52.6%
Cc1ccc2oc(-c3cccc(NC(=O)c4cc(-n5cnnc5)ccc4Cl)c3)nc2c1 | 54.8%
